# Only some compounds are listed: those with a hit (about 1.8% of all), similar ones and a draw of the others.
# NPY1 pot ag – potentiates or activates human NPY-Y1 receptor; AID 1304; 220,000 compounds, 0.37% hits; NPY-Y1 expressing cells, potentiator/agonist activation; activation, % at 3.6 µM; P25929; in the data active means activation above about 33%, passing the limit was not always enough;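 further: cells stimulated with NPY at EC10 then isoproterenol at EC100; 0% = low agonist plus stimulus and 100% = saturating agonist plus stimulus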
# NPY-Y1 antag – blocks the human neuropeptide Y Y1 receptor; HEK293-CNG Y1 cells, membrane potential fluorescence; NPY at EC95, then isoproterenol; 200,000 compounds, 1% hits; inhibition, % at 3.6 µM; P25929;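 active means inhibition above the campaign mean inhibition of all tested compounds plus 3 SD, cut at about 20% in these data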;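 further: 0% = DMSO wells given NPY plus isoproterenol and 100% = isoproterenol alone without NPY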
#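 Assay system: HEK293 cells with Y1 receptor plus CNG channel | Probe or stimulus: NPY (25 nM), isoproterenol (1 µM), Ro 20-1724 (25 µM) | Timing: Compound incubation 1 h at room temperature, readout 45 min post-stimulation | Measured by: Membrane-potential fluorescent dye readout | Benchmarks: High control isoproterenol alone, low control NPY with isoproterenol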
# NPY Y2 blocker – NPY-Y2 (human) receptor antagonism; NPY-Y2 expressing cells, antagonist mode; 140,000 compounds, 0.99% hits; inhibition, % at 2.7 µM;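 further: 0% = vehicle with agonist challenge and 100% = reference antagonist with challenge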
# Target sequence (P49146 whole entry, looked up): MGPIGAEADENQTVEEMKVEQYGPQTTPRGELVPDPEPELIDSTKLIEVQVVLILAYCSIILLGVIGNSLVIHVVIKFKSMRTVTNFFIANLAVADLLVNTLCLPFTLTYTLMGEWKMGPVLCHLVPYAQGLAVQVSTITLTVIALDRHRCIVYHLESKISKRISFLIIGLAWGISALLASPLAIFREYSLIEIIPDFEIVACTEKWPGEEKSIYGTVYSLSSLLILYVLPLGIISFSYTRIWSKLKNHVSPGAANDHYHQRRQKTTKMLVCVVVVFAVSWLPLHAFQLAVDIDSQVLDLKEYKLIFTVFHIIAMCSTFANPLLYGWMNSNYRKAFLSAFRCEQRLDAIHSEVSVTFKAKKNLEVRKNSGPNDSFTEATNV
# NPY-Y2 PAM-ag – human NPY-Y2 potentiation or agonism, primary screen | activation, % at 3.6 µM | 220,000 compounds, 0.45% hits | AID 1359 | P49146 | cells expressing NPY-Y2, potentiator/agonist read-out; in the data active means activation above about 27%;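 further: cells stimulated with NPY near EC25 plus isoproterenol at EC100; 0% = vehicle plus submaximal agonist and 100% = vehicle plus saturating agonist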
# NPY-Y1 ant conf – confirmation of human neuropeptide Y receptor Y1 antagonists | shares compounds with NPY-Y1 antag | HEK293-CNG NPY-Y1, membrane potential fluorescence, cAMP; NPY challenge against isoproterenol-raised cAMP | inhibition, % at 3.6 µM | 1,200 compounds, 21% hits | AID 1254; in the data active means inhibition above about 20%;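 further: 0% = vehicle with agonist plus stimulus and 100% = stimulus alone without agonist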
# NPY2 antag ctr – counter-screen for NPY-Y1 antagonists: human NPY-Y2 antagonism | shares compounds with NPY-Y1 antag | HEK293 NPY-Y2 CNG membrane potential fluorescence; cells given NPY, then isoproterenol | inhibition, % at 3.6 µM | 1,200 compounds, 28% hits;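 further: 0% = DMSO with agonist challenge and 100% = reference antagonist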
# * hit, by the source's call; / = no result shown. Unless noted, no stated cut-off is given here; in the data, active means inhibition above about 17%; inactive means the rest.
SMILES,NPY1 pot ag,NPY-Y1 antag,NPY Y2 blocker,NPY-Y2 PAM-ag,NPY-Y1 ant conf,NPY2 antag ctr
COc1ccc(OC)c(S(=O)(=O)N2CCC(C(=O)Nc3ccccc3)CC2)c1,-2.9,0.3,/,-3.9,/,/
CC1CCN(c2ccc(NC(=O)c3cccnc3Cl)cc2)CC1,2.9,2.4,/,-8.5,/,/
CCC(C)(C)n1nnnc1C(c1cccnc1)N1CCN(c2cccc(C(F)(F)F)c2)CC1 (stereo unspecified),2.2,25.4*,16.6,-7.4,14.3,8.1
Cc1ccsc1C(=O)C1CCCN(Cc2cc(F)ccc2-n2cccn2)C1 (stereo unspecified),-21.9,29.6*,/,-33.5,7.5,12.5
COc1ccc(OCC(=O)O/N=C(\N)Cc2ccc(Cl)cc2)cc1,-47.0,22.5*,9.6,-12.5,6.7,6.7
Cc1noc(C)c1CSc1nc2sc(C)c(C)c2c(=O)n1-c1ccccc1,-32.6,14.0,5.5,-38.5,/,/
Cc1ccc(N/C(SCc2ccccc2C)=C(/C#N)C(=O)NCc2ccco2)cc1C,-7.9,10.4,7.9,-28.4,/,/
CCCOc1ccc(-c2nc(OC)c3ccccc3n2)cc1,-37.2,20.4*,2.8,3.1,11.6,18.1*
Cc1cccn2c(CN[C@@H]3CCCC[C@H]3c3ccccc3)c(C(=O)N3CCOCC3)nc12,7.9,26.5*,/,-5.6,10.1,4.8
O=C(CSc1nc2cccnc2n1Cc1ccccc1)N1CCCC1,-10.5,0.7,3.5,0.1,/,/
COC(=O)CNC(=O)C12CC3CC(C1)CC(c1ccc(C)cc1)(C3)C2,5.8,6.4,/,-9.5,/,/
CCN(CC)CCOC(=O)/C=C/c1ccccc1OC,15.5,21.1*,1.4,9.9,-0.7,2.5
CCC(c1nnnn1C(C)(C)C)N1CCN(c2cc(Cl)ccc2C)CC1 (stereo unspecified),-18.0,24.7*,10.5,-24.2,13.7,14.3
CC(C)c1ccc(C2CC(=O)c3cnc(N4CCc5ccccc5C4)nc3C2)cc1 (stereo unspecified),11.1,-2.9,2.2,6.8,/,/
COc1ccccc1NC(=O)CSc1nc(N)c(-c2ccccc2)c(=O)[nH]1,-6.2,73.6*,/,-45.2,54.7*,67.6*
Cn1c(=O)cc(SCC(=O)NCCCN2CCN(c3ccccc3F)CC2)c2ccccc21,-22.0,20.5*,10.6,-4.5,5.5,2.1
CCCC(=O)Nc1nc(C)c(-c2csc(Nc3ccccc3C)n2)s1,-12.5,1.2,8.4,-9.7,/,/
O=C(O)c1cc(-c2ccccc2)n(-c2ccc(Cl)cc2)n1,-18.7,2.8,/,-3.1,/,/
CCCCOc1ccccc1C1CC(=O)NC2=C1C(=O)CCC2 (stereo unspecified),-13.2,44.0*,3.2,-7.9,9.7,21.5*
COc1ccc(OC)c(NS(=O)(=O)c2ccc(N3CCCC3=O)cc2)c1,-5.3,44.1*,8.1,1.2,-2.7,14.8
CCc1[nH]nc2c1C(c1cccnc1)C(C#N)=C(N)O2 (stereo unspecified),5.4,0.6,2.3,8.1,/,/
O=C(COC(=O)c1ccc(O)cc1)Nc1ccccc1-c1ccccc1,-3.9,2.4,5.7,-1.7,/,/
Cc1ccc(C(=O)c2c(NC(=O)c3ccccc3C)sc(C)c2C)cc1,-65.6,22.9*,3.2,-31.2,17.3,35.6*
Cc1ccc(-c2[nH]nc(N)c2N=Nc2ccccc2C)cc1,-7.2,-3.4,-3.0,-1.0,/,/
CCOc1ccc(NC(=O)N(C2CCCC2)C2CCN(C(C)=O)CC2)cc1,-1.0,-4.0,/,-9.4,/,/
SMILES,NPY1 pot ag,NPY-Y1 antag,NPY Y2 blocker,NPY-Y2 PAM-ag,NPY-Y1 ant conf,NPY2 antag ctr
O=C(c1ccco1)N1CCN(C(c2ccc(Cl)cc2)c2nnnn2Cc2ccccc2)CC1 (stereo unspecified),-21.7,21.1*,0.1,4.1,0.0,1.2
CN(C)S(=O)(=O)c1cc(NC(=O)CN2CCCc3ccccc32)ccc1Cl,18.6,71.2*,/,7.6,0.7,2.8
CC(C)(C)c1cc(C(=O)NNc2cccc(Cl)c2)n(Cc2ccccc2)n1,25.2,/,/,17.9,/,/
Cc1ccccc1CN(C)C(C)C(=O)Nc1ccccc1F (stereo unspecified),-1.5,22.7*,/,-16.3,16.7,7.8
Cc1ccc(Cc2cnc(N3C(=N)SC(C)C3=O)s2)cc1 (stereo unspecified),-26.2,25.6*,/,-35.0,11.6,11.7
O=C(NCCN1CCOCC1)c1cc(-c2ccco2)on1,4.4,20.6*,6.0,5.4,-1.3,0.2
CN1Cc2cc(C(=O)c3cc(Cl)cc(CSc4ncccn4)c3O)cnc2NC1=O,0.7,21.2*,3.6,-1.0,-1.1,15.4
CC(C)(C)n1nnnc1C(c1cccs1)N(Cc1ccccc1)Cc1cccnc1 (stereo unspecified),-11.0,25.7*,2.9,-22.1,8.8,2.7
COc1ccc(CCCc2nnc(SCC(=O)Nc3ncc(C)s3)o2)cc1,-8.0,-1.5,0.0,-4.1,/,/
OCCCNCc1cccc2ccccc12,-18.0,5.4,4.1,-9.9,/,/
CCOC(=O)c1c(C)noc1CP(=O)(c1ccccc1)c1ccccc1,-22.0,31.4*,16.6,-13.2,15.7,8.8
N#CCC(=O)Nc1ccc(C(=O)OCC(=O)c2ccc3c(c2)OCCO3)cc1,2.0,0.6,/,9.3,/,/
CC1CCC(C(C)C)C(OC(=O)Cn2c(-c3ccc(Cl)cc3)[n+](C)c3ccccc32)C1 (stereo unspecified),-61.3,/,/,-60.3,/,/
CCOC(=O)c1c(NC(=O)C(F)(OC)C(F)(F)F)sc(C(=O)N2CCCCC2)c1C (stereo unspecified),-14.8,21.9*,2.0,8.8,9.3,4.4
c1ccc2c(N3CCOCC3)nc(-c3ccncc3)nc2c1,7.4,-1.3,2.1,13.9,/,/
O=c1[nH]nc(Cc2ccc(Cl)cc2Cl)c2ccccc12,5.0,8.2,9.2,12.1,/,/
Cc1nn(Cc2ccccc2Cl)c(C)c1C(=O)NCc1ccco1,-3.3,1.2,-0.2,3.0,/,/
COc1ccc(C(CC(=O)O)NC(=O)c2sc3ccccc3c2Cl)cc1 (stereo unspecified),-71.6,21.7*,11.4,-16.4,12.5,12.3
O=C(CSc1nnc(-c2cccs2)o1)c1cccs1,14.1,8.4,3.2,-5.2,/,/
OCCNCc1cc(Br)ccc1OCc1ccc(F)cc1,-32.5,6.0,/,-13.2,/,/
Cc1ccc(Cl)cc1N1CCN(C(c2cccnc2)c2nnnn2C2CCCCC2)CC1 (stereo unspecified),10.1,-0.8,1.5,7.4,/,/
Cc1ccccc1OCC(O)Cn1c(=N)n(Cc2ccccc2)c2ccccc21 (stereo unspecified),-3.1,/,/,-17.0,/,/
CC(C)(C)n1nnnc1C(c1cccnc1)N(Cc1ccccc1)Cc1cccs1 (stereo unspecified),6.8,20.9*,8.9,-9.3,3.7,4.7
O=c1c(Cc2ccc(F)cc2)c(O)ccn1C1CCCCC1,-8.7,9.7,10.8,-35.0,/,/
COc1ccc(OC)c(CCNC(=O)CS(=O)(=O)Cc2nc(-c3ccccc3C)oc2C)c1,-41.3,21.5*,15.7,-46.8,6.9,7.3
Cc1csc2nc(CNS(=O)(=O)N(C)C)cn12,25.6,2.4,-0.6,4.7,/,/
COc1ccc(N/N=C(\C=N\O)C(=O)c2ccc(OC)cc2)cc1,-29.9,32.1*,-1.2,-9.3,4.2,16.5

# High-throughput results as filed in PubChem.
